Active and inactive are the calls of the source. The calls are words filed in the database; no cut-off is given here.
Legend:
Histone deacetylase 8 = biological target: T1, Histone deacetylase 8 (Homo sapiens, UniProt Q9BY41); test: Inhibition of recombinant human C-terminal His-tagged HDAC8 (1 to 377 residues) expressed in baculovirus-infected insect cells using RHK(Ac)K(Ac)AMC as substrate after 60 mins by fluorimeter
T1 sequence (Q9BY41 whole entry): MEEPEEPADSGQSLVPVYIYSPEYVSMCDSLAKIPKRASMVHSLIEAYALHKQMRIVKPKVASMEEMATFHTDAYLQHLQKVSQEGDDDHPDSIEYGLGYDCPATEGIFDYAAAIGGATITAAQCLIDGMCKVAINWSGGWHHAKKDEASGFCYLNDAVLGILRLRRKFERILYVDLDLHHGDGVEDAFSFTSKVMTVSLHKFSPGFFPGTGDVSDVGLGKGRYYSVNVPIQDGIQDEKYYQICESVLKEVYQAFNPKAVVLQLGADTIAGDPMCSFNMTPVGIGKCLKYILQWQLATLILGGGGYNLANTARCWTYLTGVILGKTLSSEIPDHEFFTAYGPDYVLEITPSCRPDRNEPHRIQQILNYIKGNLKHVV

[1] = biological target: T2, Protein deacetylase HDAC6 (Homo sapiens, UniProt Q9UBN7); test: Inhibition of full length recombinant human N-terminal GST-tagged HDAC6 expressed in baculovirus-infected Sf9 insect cells using RHKK(Ac)AMC as substrate after 90 mins by fluorimeter
T2 sequence (Q9UBN7 whole entry): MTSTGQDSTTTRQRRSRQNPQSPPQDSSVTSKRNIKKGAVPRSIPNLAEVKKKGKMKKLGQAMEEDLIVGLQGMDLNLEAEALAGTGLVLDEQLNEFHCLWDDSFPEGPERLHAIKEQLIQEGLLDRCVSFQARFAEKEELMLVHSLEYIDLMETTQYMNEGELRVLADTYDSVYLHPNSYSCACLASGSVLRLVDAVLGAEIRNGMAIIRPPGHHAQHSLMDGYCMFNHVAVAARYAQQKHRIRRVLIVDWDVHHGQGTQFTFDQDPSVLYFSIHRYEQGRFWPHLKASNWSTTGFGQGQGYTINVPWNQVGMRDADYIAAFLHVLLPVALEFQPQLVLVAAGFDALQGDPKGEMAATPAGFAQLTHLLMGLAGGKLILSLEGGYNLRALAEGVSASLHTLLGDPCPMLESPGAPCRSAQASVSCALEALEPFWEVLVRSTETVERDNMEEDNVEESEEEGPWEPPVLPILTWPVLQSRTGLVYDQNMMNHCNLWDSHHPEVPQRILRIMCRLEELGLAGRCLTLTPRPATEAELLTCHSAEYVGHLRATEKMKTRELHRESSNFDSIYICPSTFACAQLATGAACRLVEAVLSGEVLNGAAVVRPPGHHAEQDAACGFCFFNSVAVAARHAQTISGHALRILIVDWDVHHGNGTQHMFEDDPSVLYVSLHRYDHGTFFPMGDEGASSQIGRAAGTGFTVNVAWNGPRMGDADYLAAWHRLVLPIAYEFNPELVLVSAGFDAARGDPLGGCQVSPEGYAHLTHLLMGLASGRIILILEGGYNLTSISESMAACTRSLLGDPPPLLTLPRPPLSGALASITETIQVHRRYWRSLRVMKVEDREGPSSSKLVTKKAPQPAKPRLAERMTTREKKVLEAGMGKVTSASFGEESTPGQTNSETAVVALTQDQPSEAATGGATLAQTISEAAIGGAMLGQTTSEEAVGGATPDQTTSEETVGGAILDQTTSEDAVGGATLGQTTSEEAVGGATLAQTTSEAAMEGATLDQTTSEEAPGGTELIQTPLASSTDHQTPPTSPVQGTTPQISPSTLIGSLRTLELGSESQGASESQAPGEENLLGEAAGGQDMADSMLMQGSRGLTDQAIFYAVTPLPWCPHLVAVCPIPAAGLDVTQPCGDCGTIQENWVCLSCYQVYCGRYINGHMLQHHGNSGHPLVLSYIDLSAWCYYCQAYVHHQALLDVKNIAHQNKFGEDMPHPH

Histone deacetylase 2 = Histone deacetylase 2 (Homo sapiens, UniProt Q92769); test: Inhibition of full length recombinant human C-terminal GST-tagged HDAC2 expressed in baculovirus-infected insect cells using RHKK(Ac)AMC as substrate after 60 mins by fluorimeter
Sequence of Histone deacetylase 2 (Q92769 whole entry): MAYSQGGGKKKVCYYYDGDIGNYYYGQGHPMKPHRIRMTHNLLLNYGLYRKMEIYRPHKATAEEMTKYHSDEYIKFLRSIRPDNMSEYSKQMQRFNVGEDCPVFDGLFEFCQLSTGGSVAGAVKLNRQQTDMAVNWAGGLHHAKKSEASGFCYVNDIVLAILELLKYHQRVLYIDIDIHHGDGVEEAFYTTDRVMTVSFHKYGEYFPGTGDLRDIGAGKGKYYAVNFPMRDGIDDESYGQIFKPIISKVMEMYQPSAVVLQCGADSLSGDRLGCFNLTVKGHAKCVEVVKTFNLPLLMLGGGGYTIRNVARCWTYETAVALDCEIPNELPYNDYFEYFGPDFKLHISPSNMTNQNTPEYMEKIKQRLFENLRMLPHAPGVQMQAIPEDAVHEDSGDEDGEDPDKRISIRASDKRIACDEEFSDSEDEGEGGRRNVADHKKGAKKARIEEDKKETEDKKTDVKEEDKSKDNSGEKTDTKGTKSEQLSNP

[2] = biological target: T3, Protein deacetylase HDAC6 (Homo sapiens) (UniProt Q9UBN7); test: Inhibition of HDAC6 in human MV4-11 cells assessed as induction of alpha-tubulin hyperacetylation after 24 hrs by Western blot method; type: cell-based
T3 sequence (whole entry): T2 sequence (Q9UBN7 whole entry)
Outline: (§1)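 MV4-11 cells were exposed to the inhibitor, from 5 nM to 10 µM for 24 h or at 50 nM for 10 min to 48 h. Lysates were immunoblotted for acetylated tubulin, acetylated histone H3 and HDAC6. Acetyl-tubulin was quantified by densitometry normalised to HSP90. MS-275 at 5 µM for 24 h was the comparator. Blots are representative of at least two independent experiments.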

Mus musculus [3] = test: Toxicity in DBA/1J mouse collagen-induced arthritis model assessed as effect on hemoglobin concentration at 42.3 mg/kg, ip administered every morning for 12 to 14 days measured post last dose relative to vehicle-treated control; type: organism-based; conditions: in vivo
Mus musculus [4] = test: Antiarthritic activity in DBA/1J mouse collagen-induced arthritis model assessed as reduction of articular bone erosion in arthritic hind paw at 42.3 mg/kg, ip administered every morning for 12 to 14 days measured post last dose by microCT method relative to vehicle-treated control; type: functional, organism-based
Mus musculus [5] = test: Antiarthritic activity in DBA/1J mouse collagen-induced arthritis model assessed as decrease in ratio of articular bone surface to articular bone volume at 42.3 mg/kg, ip administered every morning for 12 to 14 days measured post last dose by microCT method relative to vehicle-treated control; type: functional, organism-based
Mus musculus [6] = test: Toxicity in DBA/1J mouse collagen-induced arthritis model assessed as effect on white blood cell count at 42.3 mg/kg, ip administered every morning for 12 to 14 days measured post last dose relative to vehicle-treated control; type: organism-based; conditions: in vivo
Mus musculus [7] = test: Antiarthritic activity in DBA/1J mouse collagen-induced arthritis model assessed as decrease in clinical scores at 42.3 mg/kg, ip administered every morning for 6 days measured post last dose; type: functional, organism-based
Outline: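 Collagen type II-induced arthritis in mice, second experiment, treated at 42.3 mg/kg (equimolar dose) versus vehicle. Clinical arthritis scores were followed from the beginning of treatment.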

Mus musculus [8] = test: Toxicity in DBA/1J mouse collagen-induced arthritis model assessed as effect on red blood cell count at 42.3 mg/kg, ip administered every morning for 12 to 14 days measured post last dose relative to vehicle-treated control; type: organism-based; conditions: in vivo
Homo sapiens = species: Homo sapiens; test: Selectivity ratio of Ki for recombinant human C-terminal GST-tagged HDAC2 to Ki for full length recombinant human N-terminal GST-tagged HDAC6
Outline: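 Recombinant human HDAC2 and HDAC6 enzymes, fluorescence-based activity assay. […] IC50s were curve-fitted from duplicate determinations. Ki was calculated from IC50 by the Cheng–Prusoff equation, and the ratio was taken from these Ki values. TSA served as internal standard.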

MV4-11 [9] = test: Cell cycle arrest in human MV4-11 cells assessed as accumulation at sub-G1 phase at 5 uM after 24 hrs by propidium iodide staining-based flow cytometric method; type: functional
Outline: (§2)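 Cells were stained with propidium iodide and analysed by flow cytometry for cell-cycle distribution and the subG1 fraction (fragmented DNA). Representative of at least two independent experiments.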

PBMC = test: Induction of apoptosis in human PBMC at 5 uM after 24 hrs by Annexin V/propidium iodide staining-based flow cytometric method; type: cell-based
HEL = test: Cell cycle arrest in human HEL cells at 5 uM after 24 hrs by propidium iodide staining-based flow cytometric method; type: functional
[10] = Inhibition of class 1 HDAC in human MV4-11 cells assessed as induction of histone hyperacetylation at 5 uM after 24 hrs by Western blot method; type: cell-based; outline: as §1
Jurkat = test: Cell cycle arrest in human Jurkat cells at 5 uM after 24 hrs by propidium iodide staining-based flow cytometric method; type: functional
MV4-11 [11] = test: Cell cycle arrest in human MV4-11 cells assessed as accumulation at sub-G1 phase at 30 to 50 nM after 24 hrs by propidium iodide staining-based flow cytometric method; type: functional; outline: as §2

Row | Compound | Ki (Histone deacetylase 8) | Ki [1] | Ki (Histone deacetylase 2) | alpha-tubulin hyperacetylation (active/not active) [2] | other results
1 | CN1C(=O)C2c3c(n(Cc4ccc(C(=O)NO)cc4)c4ccccc34)CCN2C1=O (centres undefined) | 761 nM | 1.86 nM | 995 nM | – | –
2 | CN1C(=O)C2CN(Cc3c2c2ccccc2n3Cc2cccc(/C=C/C(=O)NO)c2)C1=O (centres undefined) | 13.1 nM | 72.2 nM | 768 nM | – | –
3 | COc1ccc2c(c1)c1c(n2Cc2ccc(C(=O)NO)cc2)CN2CC1C(=O)N(C)C2 (centres undefined) | 299 nM | 0.16 nM | 370 nM | inactive | –
4 | CN1C(=O)C2CN(Cc3c2c2cc(OCCN4CCOCC4)ccc2n3Cc2ccc(C(=O)NO)cc2)C1=O.Cl (centres undefined) | 721 nM | 0.48 nM | 313 nM | – | Activity (Mus musculus [3]): Non-Toxic; Activity (Mus musculus [4]): Active; Activity (Mus musculus [5]): Active; Activity (Mus musculus [6]): Non-Toxic; Activity (Mus musculus [7]): Active; Activity (Mus musculus [8]): Non-Toxic
5 | CN1CN2Cc3c(c4ccccc4n3Cc3ccc(C(=O)NO)cc3)C(C2)C1=O (centres undefined) | 427 nM | 0.23 nM | 1360 nM | inactive | –
6 | CN1C(=O)[C@@H]2CN(Cc3c2c2ccccc2n3Cc2ccc(C(=O)NO)cc2)C1=O | 999 nM | 0.7 nM | 5200 nM | – | –
7 | CN1C(=O)C2CN(Cc3c2c2ccccc2n3Cc2ccc(/C=C/C(=O)NO)cc2)C1=O (centres undefined) | 205 nM | 4.15 nM | 66.5 nM | – | –
8 | O=C(/C=C/c1ccc(Cn2c3c(c4ccccc42)CCN2C(=O)CCCC32)cc1)NO (centres undefined) | 720 nM | 14.1 nM | 234 nM | – | –
9 | O=C(NO)c1ccc(Cn2c3c(c4ccccc42)C2CCN(C3)C2)cc1 (centres undefined) | 1540 nM | 6.51 nM | 6100 nM | – | Ratio Ki (Homo sapiens): 940
10 | Nc1ccccc1NC(=O)c1ccc(CNC(=O)OCc2cccnc2)cc1 [ENTINOSTAT] | – | – | – | – | Activity (MV4-11 [9]): Active; Activity (PBMC): Toxic; Activity (HEL): Active; inhibition (INH) [10]: Active; Activity (Jurkat): Active
11 | Cc1[nH]c2ccccc2c1CCNCc1ccc(/C=C/C(=O)NO)cc1 | – | – | – | – | Activity (MV4-11 [11]): Active
12 | COc1ccc2c3c(n(Cc4ccc(C(=O)NO)cc4)c2c1)CN1CC3C(=O)N(C)C1=O (centres undefined) | 93.3 nM | 0.32 nM | 70.8 nM | Active | –
13 | CN1C(=O)N2Cc3c(c4ccccc4n3Cc3ccc(C(=O)NO)cc3)C(C2)C1=S (centres undefined) | 701 nM | 0.88 nM | 943 nM | Active | –
14 | COc1ccc2c(c1)c1c(n2Cc2ccc(C(=O)NO)cc2)CN2CC1C(=O)N(C)C2=O (centres undefined) | 124 nM | 0.15 nM | 310 nM | Active | –
15 | CN1C(=O)C2CN(Cc3c2c2cc(OCc4ccccc4)ccc2n3Cc2ccc(C(=O)NO)cc2)C1=O (centres undefined) | – | 0.08 nM | – | – | –
16 | CN1CC2CN(Cc3c2c2ccccc2n3Cc2ccc(C(=O)NO)cc2)C1=O (centres undefined) | 528 nM | 0.51 nM | 484 nM | Active | –
17 | O=C(NO)c1ccc(Cn2c3c(c4ccccc42)CCN2C(=O)CCCC32)cc1 (centres undefined) | 1680 nM | 30.2 nM | 7240 nM | – | –
18 | CN1C(=O)C2CN(Cc3c2c2ccccc2n3Cc2ccc(C(=O)O)cc2)C1=O (centres undefined) | > 40000 nM | > 20000 nM | > 10000 nM | – | –
19 | CN1C(=O)C2CN(Cc3c2c2cc(O)ccc2n3Cc2ccc(C(=O)NO)cc2)C1=O (centres undefined) | – | 0.42 nM | – | – | –
20 | CN1C(=O)[C@H]2CN(Cc3c2c2ccccc2n3Cc2ccc(C(=O)NO)cc2)C1=O | 294 nM | 2.01 nM | 3200 nM | – | –
21 | CN1C(=O)C2CN(Cc3c2c2ccc4ccccc4c2n3Cc2ccc(C(=O)NO)cc2)C1=O (centres undefined) | – | 1.78 nM | – | – | –
22 | CN1C(=O)C2CN(Cc3c2c2ccccc2n3Cc2ccc(C(=O)NO)cc2)C1=S (centres undefined) | 40.4 nM | 0.45 nM | 469 nM | inactive | –

Reference: ChEMBL document CHEMBL4043295, “Marbostat-100 Defines a New Class of Potent and Selective Antiinflammatory and Antirheumatic Histone Deacetylase 6 Inhibitors” (J Med Chem, 2018)
